Compounds with a hit are over-represented: about 3.4% of the library has one in this group of screens.
MC4R antag cAMP = blocks human MC4R cAMP signaling | 360,000 tested, 0.48% active | P32245 | inhibition, % at 6.5 µM | MC4R-expressing cells, MTII-stimulated cAMP, LANCE TR-FRET;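 active means inhibition above its plate's cutoff, the mean of tested wells on that plate plus 3 SD, cut at about 29% in these data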;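 further: 0% = Melanotan II alone and 100% = Melanotan II plus saturating MCL0020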
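Material: human MC4R-expressing U2OS cells. Probe or stimulus: Melanotan II challenge. Dosing: 6.5 µM single dose. Times: 30-min compound, 1-h challenge, 1-h detection, room temperature. Technique: TR-FRET with Eu-cAMP and labeled anti-cAMP, 671 nm. Replication: singlicate.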
ANO1 block = inhibitors of mouse TMEM16A calcium-activated chloride channel | Q8BHY3 | HEK293 TMEM16A/YFP iodide influx fluorescence, ionomycin | normalized B-score (activity score, 25-100; higher = stronger inhibition) at 10 µM | 310,000 tested, 1.2% active;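 active means ratio plate-corrected score three or more library SD toward inhibition, starting fluorescence score within five deviations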;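 further: score derived from kinetic fluorescence span divided by baseline fluorescence per well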
Target sequence (Q8BHY3 whole entry, looked up): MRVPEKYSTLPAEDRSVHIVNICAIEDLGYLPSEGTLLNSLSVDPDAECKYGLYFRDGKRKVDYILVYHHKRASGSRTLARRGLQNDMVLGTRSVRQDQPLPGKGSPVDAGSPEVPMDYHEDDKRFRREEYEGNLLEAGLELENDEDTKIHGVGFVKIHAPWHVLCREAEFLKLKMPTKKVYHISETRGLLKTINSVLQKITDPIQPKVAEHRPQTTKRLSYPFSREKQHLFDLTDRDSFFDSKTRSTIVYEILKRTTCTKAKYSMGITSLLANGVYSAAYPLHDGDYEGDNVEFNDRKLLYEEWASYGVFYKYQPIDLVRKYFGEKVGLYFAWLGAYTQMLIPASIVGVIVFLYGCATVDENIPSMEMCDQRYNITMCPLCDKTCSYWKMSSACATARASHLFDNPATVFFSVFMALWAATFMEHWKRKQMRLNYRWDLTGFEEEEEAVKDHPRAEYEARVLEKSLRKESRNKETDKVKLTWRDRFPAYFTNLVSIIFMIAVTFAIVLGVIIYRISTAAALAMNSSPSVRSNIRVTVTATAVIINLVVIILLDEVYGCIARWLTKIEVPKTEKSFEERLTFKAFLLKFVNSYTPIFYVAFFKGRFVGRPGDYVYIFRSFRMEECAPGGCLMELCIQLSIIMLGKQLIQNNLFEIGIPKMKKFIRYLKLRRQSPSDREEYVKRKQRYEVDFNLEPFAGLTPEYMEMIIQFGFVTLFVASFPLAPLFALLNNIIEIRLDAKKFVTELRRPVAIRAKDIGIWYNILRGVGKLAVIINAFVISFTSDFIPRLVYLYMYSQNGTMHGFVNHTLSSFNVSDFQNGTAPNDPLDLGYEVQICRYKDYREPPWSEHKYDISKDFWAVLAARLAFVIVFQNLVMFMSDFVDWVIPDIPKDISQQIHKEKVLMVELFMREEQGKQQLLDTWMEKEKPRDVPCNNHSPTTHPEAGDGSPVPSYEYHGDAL
HTR2A ag = agonists of mouse serotonin 5-HT2A receptor (HTR2A); P35363; CHO-K1 mHTR2A beta-arrestin complementation, luminescence; percent of 30 µM serotonin response; activation, % at 7.6 µM; 360,000 tested, 0.66% active; AID 624169;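 active means activation above a run cutoff, the mean activation of all tested compounds plus 3 SD, cut at about 14% in these data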;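 further: 0% = plate median of compound wells and 100% = 30 µM serotonin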
MC4R ag barr = agonists of human melanocortin 4 receptor (MC4R) beta-arrestin. P32245. U2OS MC4R beta-arrestin complementation, luminescence; percent of melanotan II response, DMSO zero. activation, % at 8.9 µM. 360,000 tested, 0.98% active. AID 540308;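 active means activation above a per-plate cutoff, the mean activation of sample wells on that plate plus 3 SD, cut at about 8% in these data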
beta cell repl = MIN6 beta-cell proliferation induction; MIN6 cells proliferation, ATPlite luminescence, 48 h; cells starved in 0.2% serum; 100% = growth in 10% serum; proliferation, % at 10 µM; 330,000 tested, 0.29% active; AID 2380;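 active means compounds whose signal lies at least 3.5 SD above the mean of all wells on their plate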;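 further: 0% = DMSO-treated cells in low-serum medium and 100% = 10% serum control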
ANO1 activ = activates or potentiates the mouse TMEM16A chloride channel. HEK293 TMEM16A/YFP-H148Q/I152L, iodide quench fluorescence; active compounds read low. B-score at 10 µM. 340,000 tested, 0.3% active;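 active means fluorescence-ratio B-score plate-corrected deviation score at least 3 library SD below zero, with starting fluorescence score within 5 deviations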;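 further: channel opened by trigger with iodide after compound preincubation; score built on the fluorescence ratio of max minus min over baseline; more negative score means more quench and so TMEM16A activation or potentiation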
* hit, by the source's call; i = inactive; x = not tested or not shown.

SMILES	MC4R antag cAMP	ANO1 block	HTR2A ag	MC4R ag barr	beta cell repl	ANO1 activ
CN(C)S(=O)(=O)c1cccc(NC(=O)c2ccc(COc3ccccc3)cc2)c1	11.4	25*	5.0	1.2	-5.1	i
CSC(=NS(=O)(=O)c1ccc(N)cc1)NS(=O)(=O)c1cccs1	6.1	x	5.7	-1.1	x	i
CO[C@H]1CN(C)C(=O)c2ccc(NC(=O)C3CCC3)cc2OC[C@H](C)N(CC2CCCCC2)C[C@@H]1C	x	x	1.0	x	x	x
COc1cc(C[C@@H]2C(=O)OC[C@H]2Cc2ccc(OC)c(OC)c2)ccc1O	-2.2	x	16.1*	-1.4	-6.6	i
Cc1nc(SC(C)C(=O)NC2CCCC2)c2ccccc2n1 (stereo unspecified)	-9.2	x	2.6	-2.4	1.3	-30.7*
CCn1c(SCC(=O)Nc2cc(C)on2)nc2sc3c(c2c1=O)CCCC3	0.1	i	4.2	17.1*	-0.9	i
O=C(CN1CSCC1=O)N1CCN(S(=O)(=O)c2cc(C(F)(F)F)ccc2Cl)CC1	2.4	x	7.3	-2.3	0.3	i
C[C@H](NC(=O)C1CCN(S(=O)(=O)c2ccccc2)CC1)C(=O)NCc1ccncc1	0.3	x	1.5	-1.5	x	x
O=[N+]([O-])c1ccc(O)c(C2=NNC(c3ccccc3F)C2)c1 (stereo unspecified)	-9.7	100*	-1.4	1.0	-6.2	i
Cn1cc(Br)c(C(=O)NC(=S)Nc2ccc(S(N)(=O)=O)cc2)n1	10.8	i	-0.7	0.2	-0.9	-6.4*
CC(=O)Nc1ccc(OCCC[n+]2ccccc2)cc1	-1.3	i	-2.7	-2.0	-1.0	i
N#C/C(N=Nc1ccccc1O)=N\Nc1ccccc1O	-2.0	100*	-0.6	-3.9	-8.8	i
CC(=O)Nc1nc(SCc2ccc(Cl)cc2Cl)n[nH]1	-0.1	i	8.4	-1.2	-0.4	i
Cc1c(C(=O)Oc2ccc(-c3cnc4ccccc4n3)cc2)cccc1[N+](=O)[O-]	5.6	i	-0.5	2.8	-2.4	i
O=C(CCSc1nc(-c2ccco2)cc(C(F)(F)F)n1)NCc1ccccn1	8.0	i	2.9	1.2	1.3	-14.8*
CCCSc1nnc(N2C(=O)C(O)=C(C(=O)c3ccco3)C2c2ccccc2F)s1 (stereo unspecified)	19.3	i	6.7	-0.1	-5.8	-4.77*
O=C(NNC(=S)NC(=O)c1cccc([N+](=O)[O-])c1)c1ccc(Br)cc1	0.8	100*	-1.3	-1.8	-3.5	i
Nc1ccn([C@@H]2O[C@H](C(=O)N3CCCN(Cc4ccccc4F)CC3)[C@@H](O)[C@H]2O)c(=O)n1	x	x	-3.6	x	x	x
COCc1ccc(C(=O)Nc2ccc(C(=O)O)cc2)o1	-0.1	i	3.9	-1.1	0.3	i
COc1ccc(/C=N\NC(=O)c2cc(O)c(O)c(O)c2)cc1COc1ccc(C(=O)OCC(C)C)cc1	7.5	i	-1.0	4.0	-4.5	i
O=c1c(Cl)c(Cl)cnn1Cc1nnc(-c2ccccc2Br)o1	-16.9	x	-1.9	-4.9	-5.3	-13.3*
O=C(Nc1ccccc1C(=O)Nc1ccc(Br)cn1)c1cccc([N+](=O)[O-])c1	19.2	i	-3.6	1.4	-4.6	i
CCOc1ncccc1C(=O)Nc1cc(S(=O)(=O)N2CCCCC2)ccc1C	4.7	x	9.1	1.1	3.1	i
O=C(c1ccccc1)c1cccc[n+]1[O-]	-4.9	i	8.3	-0.3	0.7	i
C#CCOCCOCCOCCNc1nc(N2CCN(C(=O)CCCCCCCCCCNC(=O)[C@@H](CCC(=O)O)n3cc(CCCCCN)nn3)CC2)nc(N2CCN(C(=O)CCCCCCCCCCNC(=O)[C@H](CCCCN)n3cc(C[C@@H](C)CC)nn3)CC2)n1	13.2	100*	0.6	-1.3	-6.0	-5.73*
SMILES	MC4R antag cAMP	ANO1 block	HTR2A ag	MC4R ag barr	beta cell repl	ANO1 activ
Cc1ccccc1-n1c(SCc2c(C)noc2C)nnc1-c1ccncc1	7.2	i	3.9	-1.8	-2.0	i
O=C1NC[C@@H](CCCCN2CCN(CCc3ccccc3)C(=O)C2=O)N(Cc2ccccc2)C1=O	x	x	0.0	x	x	x
CCOCCCNC(=O)CS(=O)(=O)Cc1nc(-c2cccc(OC)c2)oc1C	12.0	25*	1.0	3.2	1.7	i
COC(=O)c1sc2ncccc2c1OCc1ccc(Cl)cc1	5.2	i	6.3	8.8*	1.8	i
Cc1onc(-c2ccccc2Cl)c1C(=O)Nc1cccc2cccnc12	4.6	100*	-3.6	0.1	-6.7	i
O=C(CN(CCc1ccccc1)S(=O)(=O)c1ccc(Br)cc1)N/N=C/c1ccc2c(c1)OCO2	12.3	i	4.1	8.5*	0.0	i
O=C(O)c1ccc(Cl)cc1Nc1nc2cc(Cl)ccc2o1	16.8	25*	0.8	1.9	x	i
O=C(COC(=O)c1cccc(Br)c1)NC(=O)NC1CCCC1	1.7	x	1.6	8.8*	-2.5	i
COc1cc(OC)cc(C(=O)NC(=S)NNC(=O)[C@H]2C[C@@H]2c2ccccc2)c1	-0.7	100*	4.5	-3.7	-3.8	i
Cc1ccccc1CN1C(=O)c2ccccc2Sc2ccc(C(=O)NCCN3CCOCC3)cc21	24.0	i	-8.2	1.5	-0.1	i
Oc1ccccc1N=N/C(=N/Nc1ccccc1O)c1ccccc1	3.2	i	4.5	-1.5	8.6	i
O=C(NC1CCN(Cc2ccccc2)CC1)c1cccc(S(=O)(=O)Nc2cc(C(F)(F)F)ccc2Cl)c1	0.6	25*	-0.2	0.0	-3.3	i
COc1cc(C(=O)N(CCN(C)C)CC2CCCN(Cc3ccccc3F)C2)ccc1C (stereo unspecified)	0.3	i	-3.2	-0.4	-5.1	i
O=C(NCc1ccccn1)C(=O)Nc1cc2c3c(c1)CC(=O)N3CCC2	2.3	i	-2.8	-3.8	6.0	i
COc1ccccc1NC(=O)NCc1nc(-c2ccc(C(F)(F)F)cc2)no1	9.7	i	-4.7	8.5*	-3.3	i

High-throughput results: PubChem BioAssay, several laboratories
